The target in experiment [1] is Translocator protein (Rattus norvegicus) (UniProt P16257). Put plainly: Displacement of [3H]Ro5-4864 from TSPO in rat kidney mitochondrial membrane at 1 to 1000 nM. It is filed as cell membranes. The settings on record: TDE = time-dependent effect. The procedure, abridged:
(§1)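 Rat kidney membranes preincubated with ligand (1 nM to 1 μM) for 0, 10, 30, 60, 90 or 180 min in binding buffer. Stopped with ice-cold 50 mM Tris/HCl pH 7.4, centrifuged 13000g 15 min at 4 °C, pellets washed twice. Residual [3H]Ro 5-4864 binding then measured at 65 μg protein/tube. ln B/B0 plotted against time. Kd and K2 taken from a 1/Kobs vs 1/[D] plot. Duplicates, three experiments.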

For experiment [2], the target named is T1, Translocator protein (Rattus norvegicus, UniProt P16257). Briefly: Displacement of [3H]Ro5-4864 from TSPO in rat kidney mitochondrial membrane. It counts as cell membranes. The gist of the method:
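IC50 and Ki taken from displacement curves. Bound radioactivity expressed as percent of specific binding. Triplicate determinations pooled from three independent experiments.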

Experiment [3] deals with T1, Translocator protein. Briefly: Irreversible binding affinity to TSPO in rat kidney mitochondrial membrane. It is filed as cell membranes. The procedure, abridged: as §1
Experiment [4] has as its target Translocator protein (Rattus norvegicus) (UniProt P16257). Put plainly: Displacement of [3H]Ro5-4864 from TSPO in rat kidney mitochondrial membrane after 180 mins. It is filed as cell membranes. The procedure, abridged:
as §1

Experiment [5] concerns the target Translocator protein (Homo sapiens) (UniProt P30536). Briefly: Irreversible binding affinity to TSPO in human U87MG cells at 100 to 500 nM after 90 mins in presence of 10 uM Ro5-4864. It is filed as cell-based. To be noted: U-87MG ATCC. The procedure, abridged:
(§2)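 U87MG cells grown in RPMI 1640 with 10% FBS, seeded at 4 × 10^4 cells/well for 24 h. Some wells pretreated with 10 μM Ro 5-4864, then given probe (100, 250, 500 nM) for 20 or 90 min at 37 °C, 5% CO2. Four washes in medium with cysteine, then PBS. Fluorescence read at Ex 485/Em 535 nm. Mean ± SEM, at least three experiments in duplicate.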

Experiment [6] has the same target. Put plainly: Irreversible binding affinity to TSPO in human U87MG cells at 100 to 500 nM after 20 mins in presence of 10 uM Ro5-4864. It counts as cell-based. To be noted: U-87MG ATCC. The procedure, abridged:
as §2

Calls of active or inactive are those of the source. The rule behind the calls is not given here.

T1 sequence (P16257 whole entry, looked up): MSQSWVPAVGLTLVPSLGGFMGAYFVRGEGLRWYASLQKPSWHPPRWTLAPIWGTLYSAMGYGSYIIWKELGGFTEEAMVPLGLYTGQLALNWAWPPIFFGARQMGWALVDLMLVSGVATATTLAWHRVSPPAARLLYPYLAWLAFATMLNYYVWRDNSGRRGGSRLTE
Chain of Translocator protein (Rattus norvegicus) (P16257 whole entry, looked up): as above
Chain of Translocator protein (Homo sapiens) (P30536 whole entry): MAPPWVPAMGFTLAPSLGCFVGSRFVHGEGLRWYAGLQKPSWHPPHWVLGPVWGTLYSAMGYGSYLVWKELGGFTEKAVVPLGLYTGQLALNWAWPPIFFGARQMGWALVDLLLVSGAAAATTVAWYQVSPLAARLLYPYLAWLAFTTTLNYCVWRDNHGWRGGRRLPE

With `CCCCCCN(CCCCCC)C(=O)C(=O)c1c(-c2ccccc2)[nH]c2ccc(N=C=S)cc12`, the Activity entry in experiment [1] was “tde”. In experiment [2], this compound showed an IC50 of 59.7 nM and a Ki of 49.5 nM. In experiment [3], this compound registered a Kd of 5.07 nM. For the same compound, in experiment [4], the Activity entry is “Dose-dependent effect”.

As for `O=C(NCCCCCCNc1ccc([N+](=O)[O-])c2nonc12)C(=O)c1c(-c2ccccc2)[nH]c2ccc(N=C=S)cc12`, in experiment [5], the result was Active. The Activity result in experiment [1] is “tde”. Besides, the outcome in experiment [6] was inactive. Also, in experiment [2], the IC50 amounted to 42.2 nM and the Ki was determined as 37.6 nM. The dissociation constant Kd in experiment [3] came out at 8.31 nM. The Activity result in experiment [4] was “Dose-dependent effect”.

With `CCCN(CCC)C(=O)C(=O)c1c(-c2ccccc2)[nH]c2ccc(N=C=S)cc12`, the Activity result in experiment [1] is “tde”. In experiment [2], this compound showed a concentration for half-maximal inhibition (IC50) of 45.6 nM and a Ki of 37.9 nM. In experiment [3], this compound yielded a Kd of 3.17 nM. In experiment [4], the Activity entry is “Dose-dependent effect”.

Source of the values: ChEMBL document CHEMBL1157813, “Novel irreversible fluorescent probes targeting the 18 kDa translocator protein: synthesis and biological characterization” (J Med Chem, 2010).
